Activity calls are given as the source filed them. No cut-off for these calls is given here.
Legend:
Format in all cases: cell-based
[1] = target: T1, Antigen-presenting glycoprotein CD1d (Homo sapiens) (UniProt P15813); assay: Binding affinity to C1R-hCD1d expressed in human B cells assessed as increase in Th1 cytokine release in mouse iNKT cells upto 100 ng/ml after 36 hrs by ELISA
T1 sequence (whole entry): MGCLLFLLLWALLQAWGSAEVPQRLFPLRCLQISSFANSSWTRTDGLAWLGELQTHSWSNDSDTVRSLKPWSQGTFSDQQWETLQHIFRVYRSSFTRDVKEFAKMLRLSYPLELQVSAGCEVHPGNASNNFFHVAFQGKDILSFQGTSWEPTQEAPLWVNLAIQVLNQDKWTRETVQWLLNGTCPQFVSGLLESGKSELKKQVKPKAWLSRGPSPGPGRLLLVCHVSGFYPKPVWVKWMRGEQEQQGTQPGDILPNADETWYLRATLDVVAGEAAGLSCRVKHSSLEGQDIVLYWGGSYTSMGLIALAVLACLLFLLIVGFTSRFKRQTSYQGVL

[2] = target: T1, Antigen-presenting glycoprotein CD1d (Homo sapiens); assay: Binding affinity to C1R-hCD1d expressed in human B cells assessed as increase in Th2 cytokine release in mouse iNKT cells upto 100 ng/ml after 36 hrs by ELISA
[3] = target: T1, Antigen-presenting glycoprotein CD1d (Homo sapiens); assay: Binding affinity to C1R-hCD1d expressed in human B cells assessed as activation of IFN-gamma release in human iNKT cells upto 100 ng/ml after 36 hrs by ELISA
Summary of the method: (§1)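 C1R cells expressing human CD1d were pulsed with lipid at a range of concentrations. 5 × 10⁴ pulsed targets were co-cultured with 2 × 10⁴ human iNKT line cells at 37 °C for 36 h. IFN-γ and IL-4 in the harvested supernatants were quantified by ELISA, and IFN-γ/IL-4 and IL-4/IFN-γ ratios were derived from these values.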

[4] = target: T1, Antigen-presenting glycoprotein CD1d (Homo sapiens); assay: Binding affinity to C1R-hCD1d expressed in human B cells assessed as activation of IL-4 release in human iNKT cells upto 100 ng/ml after 36 hrs by ELISA; summary of the method: as §1
[5] = target: T1, Antigen-presenting glycoprotein CD1d (Homo sapiens); assay: Binding affinity to C1R-hCD1d expressed in human B cells assessed as change in IFN-gamma/IL4 ratio in human iNKT cells upto 100 ng/ml after 36 hrs by ELISA; summary of the method: as §1
[6] = target: T1, Antigen-presenting glycoprotein CD1d (Homo sapiens); assay: Binding affinity to C1R-hCD1d expressed in human B cells assessed as increase in IFN-gamma/IL4 ratio in mouse iNKT cells upto 100 ng/ml after 36 hrs by ELISA

SMILES | Activity [1] | Activity [2] | Activity [3] | Activity [4] | Activity [5] | Activity [6]
CCCCCCCCCCCCCCCCCCCCCCCCCC(=O)N[C@@H](CO[C@H]1O[C@H](CO)[C@H](O)[C@H](O)[C@H]1O)[C@H](O)[C@H](O)CCCCC | Active | Active | Active | Active | inactive | Active
CCCCCCCCCCCCCCCCCCCCCCCCCC(=O)N[C@@H](CO[C@H]1O[C@H](CO)[C@H](O)[C@H](O)[C@H]1O)[C@H](O)[C@H](O)CCCCCCCCCCCCCC | Active | – | Active | Active | inactive | Active
CCCCCCCCCCCCCCCCCCCCCCCCCC(=O)N[C@@H](CO[C@H]1O[C@H](CO)[C@H](O)[C@H](O)[C@H]1O)[C@H](O)[C@H](O)CCCCCCCC | Active | Active | Active | Active | inactive | Active
CCCCCCCCCCCCCCCCCCCCCCCCCC(=O)N[C@@H](CO[C@H]1O[C@H](CO)[C@H](O)[C@H](O)[C@H]1O)[C@H](O)[C@H](O)CCCCCCCCCCC | Active | Active | Active | Active | inactive | Active
CCCCC/C=C\C/C=C\CCCCCCCCCC(=O)N[C@@H](CO[C@H]1O[C@H](CO)[C@H](O)[C@H](O)[C@H]1O)[C@H](O)[C@H](O)CCCCCCCCCCCCCC | Active | Active | – | – | inactive | Active

Reference: ChEMBL document CHEMBL1641364, “Synthesis of truncated analogues of the iNKT cell agonist, α-galactosyl ceramide (KRN7000), and their biological evaluation” (Bioorg Med Chem, 2011)
